Our source for the Activity and IC50 values is ChEMBL document CHEMBL3779830, “Diterpenoids from the Roots of Euphorbia fischeriana with Inhibitory Effects on Nitric Oxide Production” (J Nat Prod, 2016).

Series [1] deals with RAW264.7. Nature of the series: Cytotoxicity against mouse RAW264.7 cells assessed as cell viability at nitric oxide IC50 level by MTT assay. It counts as cell-based. An outline of the steps: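 Viability was read by MTT colorimetric assay on the cells remaining after the NO assay. That assay seeded RAW 264.7 cells at 2 × 10^6 cells/mL and stimulated them with 1 μg/mL LPS, with or without compounds, for 24 h at 37 °C.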
Background: Tetrazolium assays rely on reduction of a dye to a coloured formazan, in cell work by metabolically active cells.

Series [2] concerns RAW264.7. The series is described as follows: Inhibition of LPS-induced nitric oxide production in mouse RAW264.7 cells after 24 hrs by Griess assay. Type of series: functional, cell-based. The note with it: RAW264.7, 24 h. An outline of the steps:
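RAW 264.7 cells seeded at 2 × 10^6 cells/mL and stimulated with 1 μg/mL LPS, with or without compounds, for 24 h at 37 °C. Cell-free supernatant was mixed 1:1 with Griess reagent (2% sulfanilamide in 5% phosphoric acid plus 0.2% N-(1-naphthyl)ethylenediamine). Nitrite was read at 550 nm against sodium nitrite standards. Aminoguanidine and indomethacin were positive controls. Means ± SD from triplicate experiments.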
For orientation: Nitrite, measured by Griess reagent, commonly stands in for NO production.

What is called IC50 is the midpoint of a concentration-inhibition curve. Read a low IC50 as greater potency in that assay. As to `C=C[C@]1(C)CC[C@@]2(C)c3cc(O)c(O)c(C)c3CC[C@@H]2C1`, in series [1], the Activity result is reported as “Non-toxic”. Further, in series [2], the IC50 was determined as 7.4 µM.

For `C=C[C@]1(C)CC[C@]2(C)[C@H](CC[C@H]3[C@@](C)(CO)C(=O)C=C[C@]32O)C1`, in series [1], the Activity result is recorded as “Non-toxic”.

For the molecule `C=C[C@]1(C)CC[C@@]2(C)C3=CC(=O)O[C@@H]3C(C)(C)C[C@H](O)[C@@H]2C1`, the Activity result in series [1] was “Non-toxic”. For the same molecule, the IC50 in series [2] was more than 20 µM.

For `CC1=C2[C@H](OC1=O)[C@H](O)[C@H]1[C@]3(C)CCCC(C)(C)[C@H]3CC[C@@]1(O)[C@H]2O`, the Activity entry in series [1] is listed as “Non-toxic”. This molecule also yielded an IC50 in series [2] of 5.6 µM.

In the case of `CC1=C2[C@@H](O)[C@@]3(O)CC[C@@H]4C(C)(C)CCC[C@@]4(C)[C@@H]3[C@@H](O)[C@H]2OC1=O`, the Activity entry in series [1] is reported as “Non-toxic”. Further, in series [2], the IC50 was more than 20 µM.

Consider `CC1=C2[C@H]3O[C@]34CC[C@@H]3C(C)(C)CCC[C@@]3(C)[C@@H]4[C@@H](O)[C@H]2OC1=O`, for which the Activity result in series [1] is “Non-toxic”. Further, the IC50 in series [2] was 12.6 µM.

For the molecule `CC1=C2[C@@H](O)C3=C([C@@H](O)[C@H]2OC1=O)[C@]1(C)CCCC(C)(C)[C@H]1CC3`, the Activity entry in series [1] is reported as “Non-toxic”. Further, in series [2], the IC50 is more than 20 µM.

On to `CC1=C2[C@@H](O)C3=CC[C@@H]4C(C)(C)CCC[C@@]4(C)[C@@H]3[C@@H](O)[C@H]2OC1=O`, for which the Activity result in series [1] is “Non-toxic”. The IC50 in series [2] is more than 20 µM.

Regarding `CC1=C2C(=O)C3=C([C@@H](O)[C@H]2OC1=O)[C@]1(C)CCCC(C)(C)[C@H]1CC3`, the Activity entry in series [1] is “Non-toxic”. In series [2], the IC50 is more than 20 µM.

With `CC1=C2C=C3CC[C@@H]4C(C)(C)CCC[C@@]4(C)[C@@H]3[C@H](O)[C@H]2OC1=O`, the Activity result in series [1] is “Non-toxic”. In series [2], this molecule came in with an IC50 of more than 20 µM.

Turning to `CC1=C2C=C3[C@@H](O)C[C@@H]4C(C)(C)CCC[C@@]4(C)[C@@H]3[C@@H](O)[C@H]2OC1=O`, the Activity result in series [1] was “Non-toxic”. Further, the IC50 in series [2] was more than 20 µM.

Turning to `C=C1C[C@@]23CC[C@@H]4C(C)(C)C(=O)CC[C@@]4(C)[C@@H]2C[C@@H]1[C@@H](O)C3=O`, the Activity entry in series [1] was “Non-toxic”. This molecule had an IC50 in series [2] of more than 20 µM.

As to `C[C@H]1C[C@]2(OC(=O)/C=C/c3ccccc3)C(=O)/C(CO)=C/[C@@H]3[C@H](CC[C@@]4(C)O[C@H]4[C@H]2[C@H]1O)C3(C)C`, the Activity result in series [1] is reported as “Non-toxic”. For the same molecule, it took 9.4 µM to reach half-maximal inhibition in series [2] (IC50).

Molecule `COc1ccc2c(c1)c(CC(=O)O)c(C)n2C(=O)c1ccc(Cl)cc1` [INDOMETHACIN] showed an IC50 in series [2] of 12.5 µM.

As for `CC1=C[C@]23C(=O)[C@@H](C=C(CO)[C@@H](O)[C@]2(O)[C@H]1O)[C@H]1[C@@H](C[C@H]3C)C1(C)C` [INGENOL], in series [1], the Activity result is “Non-toxic”. In series [2], the IC50 is more than 20 µM.

`N=C(N)NN` [PIMAGEDINE] displayed an IC50 in series [2] of 18.7 µM.
